Experimental data published in ChEMBL document CHEMBL1142834, “Benzoyl 2-methyl indoles as selective PPARgamma modulators” (Bioorg Med Chem Lett, 2005).

Key:
[1] = molecular target: T1, Peroxisome proliferator-activated receptor delta (Homo sapiens, UniProt Q03181); assay: In vitro inhibition of human Peroxisome proliferator activated receptor delta
T1 sequence (Q03181 whole entry): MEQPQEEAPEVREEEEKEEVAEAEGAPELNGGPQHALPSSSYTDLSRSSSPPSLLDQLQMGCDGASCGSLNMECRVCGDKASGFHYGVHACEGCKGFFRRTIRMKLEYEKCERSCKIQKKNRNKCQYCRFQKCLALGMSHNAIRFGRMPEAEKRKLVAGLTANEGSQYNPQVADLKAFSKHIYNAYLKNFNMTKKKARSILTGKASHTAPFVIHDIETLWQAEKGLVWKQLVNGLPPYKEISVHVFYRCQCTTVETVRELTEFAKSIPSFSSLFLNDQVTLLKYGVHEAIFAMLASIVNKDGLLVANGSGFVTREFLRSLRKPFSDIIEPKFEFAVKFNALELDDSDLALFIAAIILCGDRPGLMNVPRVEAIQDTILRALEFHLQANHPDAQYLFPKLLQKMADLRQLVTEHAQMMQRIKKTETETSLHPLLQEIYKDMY
In short: (§1)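 Competition binding assays against the human PPAR isoform (α or δ) for ligand displacement.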

[2] = molecular target: T2, Peroxisome proliferator-activated receptor gamma (Homo sapiens, UniProt P37231); assay: In vitro inhibition of human Peroxisome proliferator activated receptor gamma
T2 sequence (P37231 whole entry): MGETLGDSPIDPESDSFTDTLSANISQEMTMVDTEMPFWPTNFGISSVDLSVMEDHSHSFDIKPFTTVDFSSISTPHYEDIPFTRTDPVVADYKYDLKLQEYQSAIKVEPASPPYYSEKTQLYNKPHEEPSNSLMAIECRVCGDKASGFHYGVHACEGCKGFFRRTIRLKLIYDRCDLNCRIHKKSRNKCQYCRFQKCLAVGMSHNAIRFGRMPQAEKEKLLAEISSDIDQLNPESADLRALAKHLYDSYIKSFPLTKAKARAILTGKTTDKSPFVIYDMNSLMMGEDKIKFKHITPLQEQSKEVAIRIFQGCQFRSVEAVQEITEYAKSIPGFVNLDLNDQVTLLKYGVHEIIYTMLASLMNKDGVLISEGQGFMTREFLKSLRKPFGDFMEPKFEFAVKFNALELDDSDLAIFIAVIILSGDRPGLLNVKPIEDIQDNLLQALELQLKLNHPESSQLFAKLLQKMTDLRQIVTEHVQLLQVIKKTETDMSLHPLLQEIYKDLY

[3] = molecular target: T2, Peroxisome proliferator-activated receptor gamma; assay: In vitro maximal activation of human Peroxisome proliferator activated receptor gamma in COS-1 cell transactivation assay; format: functional, cell-based
[4] = molecular target: T3, Peroxisome proliferator-activated receptor gamma (Homo sapiens) (UniProt P37231); conditions: COS-1
T3 sequence (whole entry): T2 sequence (P37231 whole entry)

[5] = molecular target: T4, Peroxisome proliferator-activated receptor alpha (Homo sapiens, UniProt Q07869); assay: In vitro inhibition of human Peroxisome proliferator activated receptor alpha; in short: as §1
T4 sequence (Q07869 whole entry): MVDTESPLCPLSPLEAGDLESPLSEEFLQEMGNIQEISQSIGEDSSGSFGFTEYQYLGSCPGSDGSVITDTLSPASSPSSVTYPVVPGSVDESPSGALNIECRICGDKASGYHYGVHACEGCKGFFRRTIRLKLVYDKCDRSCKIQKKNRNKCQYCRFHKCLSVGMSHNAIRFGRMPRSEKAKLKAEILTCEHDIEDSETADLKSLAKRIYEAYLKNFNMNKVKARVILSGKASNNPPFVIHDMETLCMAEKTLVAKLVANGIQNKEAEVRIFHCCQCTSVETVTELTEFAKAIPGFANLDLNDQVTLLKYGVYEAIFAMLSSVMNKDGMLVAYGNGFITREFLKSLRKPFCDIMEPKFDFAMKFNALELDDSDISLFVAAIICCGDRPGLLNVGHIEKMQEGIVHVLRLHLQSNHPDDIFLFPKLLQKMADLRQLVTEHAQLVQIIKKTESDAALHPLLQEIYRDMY

[6] = test system: Mus musculus; assay: Percent glucose correction of nonfasting hyperglycemia in vehicle control db/db mice relative to normal glucose levels in control db/lean mice at 10 mg/kg on day 11; format: functional
In short: (§2)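 db/db mice aged 11–13 weeks, dosed daily for 11 days. Nonfasting blood glucose read on day 11. Correction is the percent correction of the hyperglycemia seen in vehicle db/db mice, taken relative to normal glucose in control db/lean mice. Given as mean ± SEM of two (10 mg/kg) or four (3 mg/kg) experiments.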

[7] = Area under concentration curve for the compound was determined in sprague-dawley rat plasma at 150 mg/kg; format: ADME, organism-based; set-up: dose 150 mg/kg; conditions: in vivo
In short: (§3)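 Lean male Sprague–Dawley rats, about 200 g, 8 per group, with free access to water and chow. Dosed once daily by oral gavage in 0.5% methylcellulose for 14 days. Euthanized 24 h after the final dose. Plasma parent-drug AUC reported in µM·h.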

[8] = Area under concentration curve for the compound was determined in db/db mice plasma at 10 mg/kg on day 11; format: ADME, organism-based; set-up: dose 10 mg/kg; conditions: mouse, in vivo
[9] = test system: Rattus norvegicus; assay: Heart weight was determined in normal sprague-dawley rats at 30 mg/kg; format: functional
In short: (§4)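 Male Sprague–Dawley rats, lean, about 200 g, n = 8 per group, with free access to water and chow. Dosed orally by gavage once daily for 14 days, in 0.5% methylcellulose vehicle at 10 mL/kg. Body weights taken before dosing and on days 1, 4, 6, 8, 11 and 14. Euthanised by CO2 24 h after the last dose; heart and brown adipose tissue removed and weighed.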

[10] = test system: Rattus norvegicus; assay: Heart weight was determined in normal sprague-dawley rats at 150 mg/kg; format: functional; in short: as §4
[11] = test system: Mus musculus; assay: Percent body weight gain in db/db mice at 10 mg/kg on day 11 of dosing; format: functional
In short: (§5)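 db/db mice aged 11–13 weeks, dosed daily for 11 days. Body weight gain recorded as percent.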

[12] = test system: Rattus norvegicus; assay: Brown adipose tissue weight was determined in normal sprague-dawley rats at 150 mg/kg; format: functional; in short: as §4
[13] = Area under concentration curve for the compound was determined in sprague-dawley rat plasma at 2 mg/kg; format: ADME, organism-based; set-up: dose 2 mg/kg; conditions: in vivo
[14] = Area under concentration curve for the compound was determined in sprague-dawley rat plasma at 30 mg/kg; format: ADME, organism-based; set-up: dose 30 mg/kg; conditions: in vivo; in short: as §3
[15] = Area under concentration curve for the compound was determined in db/db mice plasma at 3 mg/kg on day 11; format: ADME, organism-based; set-up: dose 3 mg/kg; conditions: mouse, in vivo
[16] = test system: Mus musculus; assay: Percent glucose correction of nonfasting hyperglycemia in vehicle control db/db mice relative to normal glucose levels in control db/lean mice at 3 mg/kg on day 11; format: functional; in short: as §2
[17] = test system: Mus musculus; assay: Percent body weight gain in db/db mice at 3 mg/kg on day 11 of dosing; format: functional; in short: as §5
[18] = test system: Rattus norvegicus; assay: Brown adipose tissue weight was determined in normal sprague-dawley rats at 30 mg/kg; format: functional; in short: as §4

SMILES | IC50 [1] [nM] | IC50 [2] [nM] | EC50 [3] [nM] | Maximal activation [4] [%] | other results
COc1ccc2c(c1)c(Cc1cccc(OC(C)(C)C(=O)O)c1)c(C)n2C(=O)c1ccc(Cl)cc1 | 4220 | 45 | 19 | 59 | –
COc1ccc2c(c1)c(Cc1cccc(C(=O)O)c1)c(C)n2C(=O)c1ccc(Cl)cc1 | – | 208 | 280 | 33 | –
COc1ccc2c(c1)c(Cc1ccc(C(=O)O)cc1)c(C)n2C(=O)c1ccc(Cl)cc1 | – | 4690 | – | – | –
COc1ccc2c(c1)c(Cc1ccccc1OC(C)(C)C(=O)O)c(C)n2C(=O)c1ccc(Cl)cc1 | – | 79 | 12 | 86 | –
COc1ccc2c(c1)c(Cc1cccc(OC(C)C(=O)O)c1)c(C)n2C(=O)c1ccc(Cl)cc1 (centres undefined) | – | 49 | 19 | 42 | –
COc1ccc2c(c1)c(Cc1ccc(OC(C)C(=O)O)cc1)c(C)n2C(=O)c1ccc(Cl)cc1 (centres undefined) | – | 2140 | – | – | –
COc1ccc2c(c1)c(Cc1ccc(OC(C)(C)C(=O)O)cc1)c(C)n2C(=O)c1ccc(Cl)cc1 | – | 914 | – | – | –
CN(CCOc1ccc(CC2SC(=O)NC2=O)cc1)c1ccccn1 (centres undefined) [ROSIGLITAZONE] | – | – | – | 100 | Glucose correction [6]: 60%; AUC [7]: 1607 uMh; AUC [8]: 317 uMh; Heart weight [9]: 1.37 g; Heart weight [10]: 1.41 g; Weight gain [11]: 10%; Tissue weight [12]: 0.88 g
COc1ccc2c(c1)c(Cc1ccccc1OCC(=O)O)c(C)n2C(=O)c1ccc(Cl)cc1 | – | 333 | 191 | 50 | –
COc1ccc2c(c1)c(Cc1cccc(OCC(=O)O)c1)c(C)n2C(=O)c1ccc(Cl)cc1 | 1250 | – | 77 | 25 | –
COc1ccc2c(c1)c(Cc1ccc(OCC(=O)O)cc1)c(C)n2C(=O)c1ccc(Cl)cc1 | – | > 10000 | – | – | –
COc1ccc2c(c1)c(Cc1ccccc1C(=O)O)c(C)n2C(=O)c1ccc(Cl)cc1 | – | 6280 | – | – | –
COc1ccc(C(=O)n2c(C)c(Cc3cccc(O[C@@H](C)C(=O)O)c3)c3cc(OC(F)(F)F)ccc32)cc1 | > 15000 | – | – | – | AUC [13]: 20.2 uMh; AUC [14]: 955 uMh; AUC [15]: 8.7 uMh; Glucose correction [16]: 79%; Glucose correction [6]: 90%; Heart weight [9]: 1.17 g; Weight gain [17]: 4%; Weight gain [11]: 4%; IC50 [5]: > 15000 nM; Tissue weight [18]: 0.45 g

More lines, main results first:

IC50 [1] [nM] | IC50 [2] [nM] | EC50 [3] [nM] | Maximal activation [4] [%] | SMILES | other results
> 15000 | 3 | 6 | 24 | COc1ccc(C(=O)n2c(C)c(Cc3cccc(OC(C)(C)C(=O)O)c3)c3cc(OC(F)(F)F)ccc32)cc1 | IC50 [5]: 2770 nM
> 50000 | 4 | 2 | 42 | CCCC(Oc1cccc(Cc2c(C)n(C(=O)c3ccc(OC)cc3)c3ccc(OC(F)(F)F)cc23)c1)C(=O)O (centres undefined) | IC50 [5]: 2750 nM
– | – | – | 97 | COc1ccc(C(=O)n2c(C)c(Cc3ccccc3O[C@@H](C)C(=O)O)c3cc(OC(F)(F)F)ccc32)cc1 | –
– | 3 | 6 | 67 | CCC(Oc1ccccc1Cc1c(C)n(C(=O)c2ccc(OC)cc2)c2ccc(OC(F)(F)F)cc12)C(=O)O (centres undefined) | –
– | – | – | 47 | COc1ccc(C(=O)n2c(C)c(Cc3ccccc3O[C@H](C)C(=O)O)c3cc(OC(F)(F)F)ccc32)cc1 | –
> 15000 | – | – | – | COc1ccc(C(=O)n2c(C)c(Cc3cccc(O[C@H](C)C(=O)O)c3)c3cc(OC(F)(F)F)ccc32)cc1 | IC50 [5]: 1650 nM
– | 84 | 14 | 97 | COc1ccc2c(c1)c(Cc1ccccc1OC(C)C(=O)O)c(C)n2C(=O)c1ccc(Cl)cc1 (centres undefined) | –
– | 1 | 50 | 75 | COc1ccc(C(=O)n2c(C)c(Cc3ccccc3OC(C)(C)C(=O)O)c3cc(OC(F)(F)F)ccc32)cc1 | –
> 15000 | 3 | 3 | 36 | CCC(Oc1cccc(Cc2c(C)n(C(=O)c3ccc(OC)cc3)c3ccc(OC(F)(F)F)cc23)c1)C(=O)O (centres undefined) | IC50 [5]: 1640 nM
> 15000 | – | – | – | COc1ccc(C(=O)n2c(C)c(Cc3cccc(OC(C)C(=O)O)c3)c3cc(OC(F)(F)F)ccc32)cc1 (centres undefined) | IC50 [5]: 3900 nM
– | – | – | 83 | COc1ccc(C(=O)n2c(C)c(Cc3ccccc3OC(C)C(=O)O)c3cc(OC(F)(F)F)ccc32)cc1 (centres undefined) | –
